What was measured:
[1] = 21-day oral dosage in mice ref 22; cited from earlier work
COLO-320DM cells = experiment: BrdU assay; type: cell-based, human; settings: 48 h
Summary of the method: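 Cells were grown in RPMI-1640 with 10% heat-inactivated FBS and exposed to test compound for 48 h before BrdU incorporation was measured. Tukey-Kramer comparison was against DMSO-treated cells. Experiments were repeated at least twice; representative results are shown with standard deviation.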

RKO cells = experiment: BrdU assay; type: cell-based, human; settings: 48 h
Summary of the method: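 Cells were kept in DMEM with 10% FBS, treated for 48 h, then assayed for BrdU incorporation. DNA synthesis was compared with DMSO-treated (basal) cells by Tukey-Kramer test. Experiments were repeated at least twice; representative data are shown with standard deviation.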

[2] = test system: non-phosphorylated (active) β-catenin; experiment: Immunofluorescence staining of active β-catenin in COLO-320DM cells; type: cell-based, human; settings: 1 μmol/L, 16 h, DMSO 100%
Summary of the method: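 Cells were exposed to 1 μmol/L test compound for 16 h, then immunostained with anti-non-phosphorylated β-catenin antibody (D13A1, 1:500) and counterstained with DAPI. Fluorescence images were quantified, and intensity was expressed relative to DMSO-treated cells (100%).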

[3] = test system: tankyrase, Axin1/2, β-catenin; experiment: Western blot analysis of pharmacodynamic biomarkers in COLO-320DM cells; type: cell-based, human; settings: 16 h
Summary of the method: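 Cells cultured in RPMI-1640 with 10% heat-inactivated FBS were treated for 16 h. Whole cell lysates were then analysed by western blot.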

[4] = test system: TCF/LEF reporter activity; experiment: TCF/LEF luciferase reporter assay, COLO-320DM; type: cell-based, human; settings: 30 h
Summary of the method: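 Cells were transfected with TCF reporter vectors (including pTcf7wt-luc), then exposed to test compound for 30 h and luciferase activity was read. Comparison was by Tukey-Kramer test against pTcf7wt-luc-transfected DMSO-treated cells.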

[5] = test system: TCF/LEF reporter activity; experiment: TCF/LEF luciferase reporter assay, L-Wnt3A-stimulated HEK293T; type: cell-based; settings: 30 h
Summary of the method: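 HEK293T cells were transfected with TCF luciferase reporters. Conditioned medium from L or L‐Wnt3A cells, prepared per the ATCC protocol, was added together with test compound, and luciferase was read after 30 h. Comparison was by Tukey-Kramer test against pTcf7wt-luc-transfected DMSO controls.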

SMILES | Body weight and small intestine histology in mice [1] | DNA synthesis (BrdU) (COLO-320DM cells; 10 μmol/L) | DNA synthesis (BrdU) (COLO-320DM cells; concentrations up to 3 μmol/L) | DNA synthesis (BrdU) (RKO cells) | DNA synthesis (BrdU) relative to basal level (RKO cells; 10 μmol/L) | Immunofluorescence intensity of active β-catenin [2] [%] | Tankyrase, Axin1/2 and β-catenin protein levels (western blot) [3] | TCF/LEF reporter activity [4] | TCF/LEF luciferase activity [5]
COc1ccc(C2(CNC(=O)c3ccc(NC(=O)c4ccco4)cc3)CCOCC2)cc1 [JW55] | no body weight alterations or histological changes in the small intestine | – | – | – | – | – | – | – | –
O=C(c1cc(Cc2n[nH]c(=O)c3ccccc23)ccc1F)N1CCN(C(=O)C2CC2)CC1 [olaparib] | – | marginally inhibited | no effects | resistant | half | 106 | did not affect | no effect | only marginally inhibited

— publication PMC6272098 (Cancer Science, 2018)
